The whole screen tested about 330,000 compounds, of which about 1,000 (0.3%) were called active. This excerpt belongs to a sample that is enriched for actives. Unmarked numbers belong to inactive results.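 Rule for the calls: active = activity change at or below -40% at 20 µM; inactive = the rest.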
target: Apoptotic protease-activating factor 1 (Homo sapiens) (UniProt O14727); experiment: activators of human Apaf-1 apoptosome, primary screen, biochemical, DEVD-Rh110 fluorescence, uHTS (AID 489031); details: Apaf-1 apoptosome caspase-3 activation, at 20 µM, hits give low values
Sequence (O14727 whole entry, looked up): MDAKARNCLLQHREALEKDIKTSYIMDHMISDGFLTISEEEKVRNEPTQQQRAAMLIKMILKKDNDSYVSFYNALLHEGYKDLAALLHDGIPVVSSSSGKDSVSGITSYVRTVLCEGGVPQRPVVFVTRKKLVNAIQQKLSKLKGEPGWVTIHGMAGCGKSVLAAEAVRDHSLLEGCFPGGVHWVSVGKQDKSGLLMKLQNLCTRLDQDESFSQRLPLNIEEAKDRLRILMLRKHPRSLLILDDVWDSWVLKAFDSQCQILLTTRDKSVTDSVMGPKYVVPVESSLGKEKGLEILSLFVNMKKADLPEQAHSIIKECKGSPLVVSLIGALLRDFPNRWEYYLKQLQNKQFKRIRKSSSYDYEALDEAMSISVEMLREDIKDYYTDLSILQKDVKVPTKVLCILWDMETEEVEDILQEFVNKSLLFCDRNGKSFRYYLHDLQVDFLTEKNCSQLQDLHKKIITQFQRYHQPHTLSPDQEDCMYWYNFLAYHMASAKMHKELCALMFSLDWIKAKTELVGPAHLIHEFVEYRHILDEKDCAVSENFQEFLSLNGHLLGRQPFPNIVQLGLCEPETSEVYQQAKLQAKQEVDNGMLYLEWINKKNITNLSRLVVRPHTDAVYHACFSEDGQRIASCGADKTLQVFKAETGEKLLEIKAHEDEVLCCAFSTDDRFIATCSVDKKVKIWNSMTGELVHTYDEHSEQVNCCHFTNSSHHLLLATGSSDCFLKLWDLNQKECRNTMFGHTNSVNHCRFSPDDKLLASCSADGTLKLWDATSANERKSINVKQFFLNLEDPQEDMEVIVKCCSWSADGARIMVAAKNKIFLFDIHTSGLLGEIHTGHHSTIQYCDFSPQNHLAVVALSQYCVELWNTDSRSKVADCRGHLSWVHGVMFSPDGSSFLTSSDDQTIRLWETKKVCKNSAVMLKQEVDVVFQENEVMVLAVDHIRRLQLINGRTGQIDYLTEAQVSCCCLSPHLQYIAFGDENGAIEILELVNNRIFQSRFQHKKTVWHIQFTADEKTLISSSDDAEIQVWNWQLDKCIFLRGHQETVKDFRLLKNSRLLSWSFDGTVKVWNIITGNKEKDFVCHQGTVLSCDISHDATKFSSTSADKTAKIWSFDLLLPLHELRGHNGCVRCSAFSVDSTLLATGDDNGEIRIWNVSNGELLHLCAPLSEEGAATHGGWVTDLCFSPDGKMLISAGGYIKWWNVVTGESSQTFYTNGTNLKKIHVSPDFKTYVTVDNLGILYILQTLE
Method in brief: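 Schedule: 30 min preincubation, 50 min reaction, room temperature / System: biochemical Apaf-1 apoptosome reconstitution / Medium: 20 mM HEPES pH 7.5 with CHAPS, BSA / Evaluation: Caspase-3 cleavage activity downstream of Apaf-1 activation / Detection: Caspase-3-released Rh110 fluorescence, 540 nm emission, 480 nm excitation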

Row | SMILES | activity change, negative = activation
1 | CCCCN(CCCC)CCC(O)c1cc2c(Cl)cc(Cl)cc2c2cc(C(F)(F)F)ccc12 (configuration not stated) | 48.9%
2 | O=C(Cc1cc(=O)[nH][nH]1)N/N=C/c1ccccc1[N+](=O)[O-] | 40.8%
3 | COc1cc(C2C(C#N)=C(N)Oc3n[nH]c(-c4ccccn4)c32)cc(OC)c1OC (configuration not stated) | -84.8% (active)
4 | Cc1cc(C)n(-c2nc(SCC(=O)N3CCCC3)c3c4c(sc3n2)CCCC4)n1 | 43.6%
5 | CC(=O)NC(=S)NNC(=O)c1ccc(Br)cc1 | -56.7% (active)
6 | O=[N+]([O-])c1c(NCCO)cc(Sc2nc3ccccc3s2)c2nonc12 | 90.7%
7 | CCC(=O)Nc1c(S(=O)(=O)c2ccccc2)c2nc3ccccc3nc2n1Cc1ccccc1 | 49.2%
8 | C=C(C)C(=O)Nc1cccc(C2=NOC3(C2)C[C@H](C(N)=O)N(C(=O)C(c2ccccc2)c2ccccc2)C3)c1 (some centres not stated) | -78.2% (active)
9 | Cc1ccc2nc(N3CCN(C(=O)c4ccco4)CC3)sc2c1 | 41.9%
10 | CC1COc2ccccc2N1C(=O)c1cccnc1Cl (configuration not stated) | -62.8% (active)
11 | O=[N+]([O-])c1ccc2nc(-c3ccccn3)[nH]c2c1 | -143% (active)
12 | CN1CCN(CCCNC(=O)c2ccc(/C=C3\Oc4ccccc4N(Cc4ccc(Cl)cc4)C3=O)cc2)CC1 | 56.6%
13 | Oc1ccc(N=Cc2sc3ccccc3c2Cl)cc1 | 64.8%
14 | CC(C)CC[n+]1ccn(C2=C([O-])c3ccccc3C(=O)/C2=N\S(=O)(=O)c2ccccc2)c1 | 55.3%
15 | CC(C)n1cnc2c(NCc3ccccc3)cc(N[C@@H](CO)Cc3ccccc3)cc21 | 94.5%
16 | CCN(CC)CCOc1ccc2c(c1)C(=NNC(=O)c1ccccn1)c1cc(OCCN(CC)CC)ccc1-2 | 52.5%
17 | c1ccc2c(CCN3CCNC[C@H]3Cc3cccc4ccccc34)cccc2c1 | 67%
18 | COCC(C)OC(=O)c1c(N)n(CCCN2CCOCC2)c2nc3ccccc3nc12 (configuration not stated) | 50.9%
19 | COc1ccc(N(CCC(=O)NCCc2ccccc2)S(=O)(=O)c2ccc(C)cc2C)cc1 | 54.9%
20 | Cc1ccc(-c2ccc(/C=N/NC(=O)CN3CCOCC3)o2)cc1[N+](=O)[O-] | 73.9%
21 | CCOC(=O)c1ccc(Nc2cc3ccccc3c(=O)[nH]2)cc1 | 92.5%
22 | COc1ccc(C2CC(c3ccccc3)Nc3ncnn32)cc1 (configuration not stated) | -445% (active)
23 | CC1CC(=S)Nc2ccccc2N1Cc1ccccc1 (configuration not stated) | 41.4%
24 | Cc1ccsc1/C=N/NC(=O)Cc1cc(=O)[nH][nH]1 | 58.3%
25 | Nc1ccc2nn(-c3ccc(Cl)cc3)nc2c1 | 83.8%

Row | SMILES | activity change, negative = activation
26 | CCOC(=O)N1CCC(c2cc(=O)n(-c3ccccc3)[nH]2)CC1 | 86.7%
27 | CC[N+](C)(CC)CCC[n+]1c(-c2ccccc2)c2cc(N)ccc2c2ccc(N)cc21 | 98.2%
28 | Cc1[nH]n(-c2ccccc2)c(=O)c1/C=N/NC(=O)c1ccoc1C | 61.5%
29 | CC(=O)CCC(=O)c1ccc2ccccc2c1 | -178% (active)
30 | CN(CCOc1ccc(CC2SC(=O)NC2=O)cc1)c1ccccn1 (configuration not stated) | -0.067%
31 | Cc1ccc(S(=O)(=O)C(C#N)c2nc3ccccc3nc2N2CCCC2)cc1C (configuration not stated) | 60%
32 | CC(C)n1cnc2c(NCc3ccccc3)cc(OCC3CCN(C)CC3)cc21 | 96.4%
33 | Cc1[nH][nH]c(=O)c1C(c1ccc(-c2ccc(Cl)cc2)o1)c1c(C)[nH][nH]c1=O | 85.8%
34 | OC(CNCC1CCCO1)Cn1c2ccc(Br)cc2c2cc(Br)ccc21 (configuration not stated) | 43.4%
35 | C=CCC[C@H](Cc1ccc(F)cc1)C(=O)OC[C@@H](NC(=O)[C@@H](CC=C)CC(=O)N[C@H](CO)Cc1ccccc1)C(C)(C)C | 40.6%
36 | CCOc1ccc(N=C2NC(=O)S/C2=C\c2ccc(O)cc2)cc1 | -72% (active)
37 | Oc1ccc(N=Cc2c(O)ccc3ccccc23)cc1 | 87.2%
38 | O=C(NCc1ccccn1)c1ccc2nc(-c3ccco3)c(-c3ccco3)nc2c1 | 60.6%
39 | CCOc1[nH]n(-c2ccc(Cl)cc2)c(=O)c1C=Nc1ccc(O)cc1 | 66.9%
40 | CC(C)N1CCC(NC(=O)Nc2ccccc2)CC1 | -331% (active)
41 | C=CCn1c(N)c(C(=O)OCC(C)C)c2nc3ccccc3nc21 | 54.1%
42 | CC1=NN(c2ccc(Cl)c(C(=O)O)c2)C(=O)/C1=C/c1ccc(-c2ccccc2[N+](=O)[O-])o1 | 42.9%
43 | C(=N/Nc1cc(N2CCOCC2)nc(N2CCOCC2)n1)/c1ccccc1 | 76.5%
44 | N#CC1(C#N)C(C(=O)C23CC4CC(CC(C4)C2)C3)C12CCOCC2 (configuration not stated) | -214% (active)
45 | O=C(Nc1cccc(-c2nc3ccccc3[nH]2)c1)c1ccc(C(=O)Nc2cccc(-c3nc4ccccc4[nH]3)c2)cc1 | -44% (active)
46 | COC(=O)[C@H]1[C@H]2C[C@H]3c4[nH]c5ccccc5c4CCN3C[C@@H]2CC[C@@H]1O | 13.4%
47 | Cc1ccc(-c2nc(SCC(=O)Nc3ccccc3OC(F)F)c3c(C)c(C(=O)O)sc3n2)cc1 | -98.5% (active)
48 | O=C(CSc1ccc(-c2ccc(-n3cccn3)cc2)nn1)Nc1ccc([N+](=O)[O-])cc1 | -70.1% (active)
49 | NC[C@H](Cc1ccccc1)NCCc1cc(C(F)(F)F)cc(C(F)(F)F)c1 | 60.8%
50 | COc1ccc(C(CNC(=O)c2ccc(S(=O)(=O)Nc3ccccc3F)cc2)N(C)C)cc1 (configuration not stated) | 56.5%

Row | SMILES | activity change, negative = activation
51 | Cc1ccc(N=C2NC(=O)/C(=C/C=C/c3ccco3)S2)cc1C | 61.8%
52 | Nc1cc(C(F)(F)F)ccc1N1CCOCC1 | -185% (active)
53 | Cc1nn(CC(=O)Nc2ccc(C#N)cc2)c(C)c1[N+](=O)[O-] | -116% (active)
54 | CC(=O)Nc1ccc(Nc2cc(C)nc(Nc3ccc(NC(C)=O)cc3)n2)cc1 | 46.2%
55 | O=C(CN1C(=O)C2C3C=CC(C3)C2C1=O)NCCc1ccccc1Cl (configuration not stated) | -99.8% (active)
56 | COc1ccc(NC(=O)CN(Cc2ccccc2)S(C)(=O)=O)cc1OC | 40.8%
57 | Cc1ccc2c(c1)C1CN(C)CCC1N2S(=O)(=O)c1ccc(Oc2ccc([N+](=O)[O-])cc2)cc1 (configuration not stated) | 59.9%
58 | CCC(C)(C)c1ccc(OCC(=O)N(C)C)c(C(C)(C)CC)c1 | 56.5%
59 | CC(C)Cn1c(N)c(C(=O)NCc2cccs2)c2nc3ccccc3nc21 | 63.4%
60 | CCOC(=O)N1CCC(NC(=O)C(C)n2c3ccccc3c3cnn(C)c(=O)c32)CC1 (configuration not stated) | 44.6%
61 | CCCCNC(=O)C(C)N(CCN(C)C)C(=O)CCCCCN1C(=O)NC(c2ccc(Cl)cc2)C(C(=O)OCc2ccccc2)=C1C (configuration not stated) | 67.1%
62 | COc1ccc(/C=C2/C(=O)N(c3ccccc3)N=C2C)c(OC)c1 | 80.1%
63 | C[C@@H](CN1CCC[C@H]1CN1C(N)=NC[C@@H]1Cc1ccccc1)N1C[C@@H](Cc2ccccc2)N(CCCC2CCCC2)C1=N | 70.9%
64 | C=CC1=C(C(=O)O)N2C(=O)[C@@H](NC(=O)/C(=N/OCC(=O)O)c3csc(N)n3)[C@H]2SC1 | -112% (active)
65 | C#CCOCCOCCOCCNc1nc(N2CCN(C(=O)CCCCCCCCCCNC(=O)[C@H]([C@@H](C)CC)n3cc(CCCCN=C(N)N)nn3)CC2)nc(N2CCN(C(=O)CCCCCCCCCCNC(=O)[C@H](CO)n3cc(CCCSC)nn3)CC2)n1 | 59.2%
66 | Cc1ccc(C(=O)N/N=C\c2cc(Br)c(Br)o2)cn1 | 75.4%
67 | CCc1nn(CCCN2CCN(c3cccc(Cl)c3)CC2)c(=O)n1CCOc1ccccc1 | 23.5%
68 | CCOCCCNC(=O)c1c[nH]c2cc(C)ccc2c1=O | -152% (active)
69 | Clc1ccc(C2=CSC3=Nc4cccc5cccc(c45)N23)cc1 | 90%
70 | Cc1cc(NC(=O)c2cccc(N3C(=O)CCC3=O)c2)no1 | -110% (active)
71 | O=S(=O)(Nc1ccc(O)c2ccccc12)c1ccc(OC(F)(F)F)cc1 | 60.9%
72 | C=CC1=C(C(=O)O)N2C(=O)[C@@H](NC(=O)/C(=N\OCC(=O)O)c3csc(N)n3)[C@H]2SC1 | -78% (active)
73 | COc1cccc(-c2sc3ccc(OC)cc3c2-c2ccc(OCCN3CCCCC3)cc2)c1 | 61.8%
74 | CCOCCc1c(O)nc(SCC(=O)NCc2ccco2)[nH]c1=O | -133% (active)
75 | CC(NC(=O)c1ccccc1SCC(=O)N1CCCC1)c1ccccc1 (configuration not stated) | 41.6%

Row | SMILES | activity change, negative = activation
76 | CCCCCCCCCCOC(=O)Cn1c(COc2ccc(C)cc2)[n+](C)c2ccccc21 | 77.7%
77 | CC(=O)N=c1ncn(CC(COC(C)=O)OC(C)=O)c2nc[nH]c12 (configuration not stated) | 74.2%
78 | NC(N)=NCCCc1cn(CC(=O)N2CCNCC2)nn1 | 40.2%
79 | C=CCNC(=O)c1ccc(C)c(Br)c1 | -44.1% (active)
80 | CCN1C(=O)c2cccc3c(N)ccc1c23 | 97.1%
81 | CCCCNC(=O)C(C)N(CCN(C)C)C(=O)CCCN1C(=O)NC(c2ccc(Cl)cc2)C(C(=O)OCc2ccccc2)=C1C (configuration not stated) | 57.1%
82 | Cc1ccc(Nc2nc(CSc3nnc(-c4ccncc4)n3-c3ccccc3C)cs2)cc1 | -54.9% (active)
83 | C#CCOCCOCCOCCNc1nc(N2CCN(C(=O)C([C@@H](C)O)n3cc([C@@H](N)CCCCN)nn3)CC2)nc(N2CCN(C(=O)[C@H](CCCCN)n3cc(CN)nn3)CC2)n1 (some centres not stated) | 42.2%
84 | N#Cc1c(N2CCCCC2)nc(N)c2c(N)nc(SCC(=O)O)cc12 | 96%
85 | Oc1c(C=Nc2cccc3nsnc23)ccc2ccccc12 | 95.8%
86 | O=c1[nH]cnc2c1c(-c1ccccc1)cn2-c1ccc(F)cc1 | -47% (active)
87 | COc1ccc(OCCCC(=O)NCCc2ccccc2)cc1 | -144% (active)
88 | COc1ccc(Cl)cc1NC(=O)CCS(=O)(=O)c1ccc(Br)cc1 | -182% (active)
89 | C#CCOCCOCCOCCNc1nc(N2CCN(C(=O)CCCCCCCCCCNC(=O)Cn3cc(CCCCCN)nn3)CC2)nc(N2CCN(C(=O)CCCCCCCCCCNC(=O)[C@H](CO)n3cc(CCCSC)nn3)CC2)n1 | 60.7%
90 | COc1ccc(-c2nc3cc(C)ccn3c2NC2CCCCC2)cc1SC1CCCCC1 | 48.4%
91 | CCCCCCCCCCOC(=O)Cn1c(COc2cccc(OC)c2)[n+](C)c2ccccc21 | 65.3%
92 | O=C(CCCN1CCc2[nH]c3ccc(F)cc3c2C1)c1ccc(F)cc1 | 65%
93 | O=C1Nc2ccc([N+](=O)[O-])cc2C1=Nc1cccc(CO)c1 | 41.2%
94 | Cc1cc2oc3ccc(NCCC4CCCN4C)cc3c(=O)c2cc1C (configuration not stated) | 46.9%
95 | CN1CC(=O)N=C1N | 3.64%
96 | CCCC(=O)Nc1nc2ccc(NC(=O)c3c(F)c(F)c(OC)c(F)c3F)cc2s1 | -393% (active)
97 | CCn1cc(CN2CCC(C(=O)Nc3cccc(-c4cccc(Cl)c4)c3)CC2)c(C)n1 | 40.5%
